The M2OR odorant receptor database

biological target: T1, OR2W1 (Homo sapiens) (UniProt Q9Y3N9); conditions: stereoisomer not certain
T1 sequence (whole entry): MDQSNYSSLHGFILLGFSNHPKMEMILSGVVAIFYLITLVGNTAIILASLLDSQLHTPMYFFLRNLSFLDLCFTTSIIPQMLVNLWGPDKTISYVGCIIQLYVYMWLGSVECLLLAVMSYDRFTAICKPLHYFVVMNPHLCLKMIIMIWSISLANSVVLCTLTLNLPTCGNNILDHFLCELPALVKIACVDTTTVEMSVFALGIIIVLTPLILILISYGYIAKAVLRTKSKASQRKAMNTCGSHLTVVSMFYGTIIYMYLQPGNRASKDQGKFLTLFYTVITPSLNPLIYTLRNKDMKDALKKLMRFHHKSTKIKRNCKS
How it was run: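 Transient luciferase assays in mammalian cell lines were common, though methods varied by source. The values come from published papers and their supplementary material, with extra details from the original authors when needed. Responsive refers to a measured signal the original authors judged statistically different from baseline, and non-responsive (inactive) to the remainder.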

Odorant receptor agonist call, active:
C=C(C)C1CCC(C)C(=O)C1 (stereo not given), CCC(C)CCC(=O)[O-] (stereo not given), CSSSC, CCCCOC=O, CCCCCCC(C)=O, CCC(=O)C(=O)CC

Odorant receptor agonist call, inactive:
CC(=O)C=CC1=C(C)CCCC1(C)C, CC(=O)C(C)O (stereo not given), CSSc1ccoc1C, CCC=O, CCO, CC(=O)CC(C)(C)S, CC(=O)Oc1ccccc1, Cc1cccc(C)c1O, COc1nccnc1C(C)C, CCC(=O)C(C)S (stereo not given), OCc1ccccc1, CCC(S)C(C)=O (stereo not given), CC(C)CCO, CCCCC(=O)O, CCCC(=O)C(C)CC (stereo not given), CCCC(C)=O, CCCCOC(=O)C(C)OC(=O)CCC (stereo not given), CC(=O)C1=NCCS1, COC1=C(C)OC(C)C1=O (stereo not given), CCC(C(=O)O)c1ccccc1 (stereo not given), COc1cccc(OC)c1O, O=C(O)C=Cc1ccc(O)cc1, CCCCC(CC)CCC(=O)O (stereo not given), CCCCCCCCCC(=O)[O-].[H+], c1ccccc1, CSC, CCC(=O)C1=NCCC1, CC=O, CC12CCC(CC1=O)C2(C)C (stereo not given)
